Active and inactive are the calls of the source.
How the values were obtained:
[1] = target: Activated CDC42 kinase 1 (Homo sapiens) (UniProt Q07912); test: Binding affinity to wild-type human partial length TNK2 (S159 to D474 residues) expressed in bacterial expression system assessed as remaining unbound target protein level at 1000 nM by Kinomescan method relative to control
MV4-11 = test: Antitumor activity against human MV4-11 cells xenografted in nu/nu mouse assessed as tumor growth inhibition at 10 to 30 mg/kg, po administered via gavage for 2 weeks measured every day during compound dosing; assay type: functional, organism-based
Procedure, shortened: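 Female nu/nu mice, five weeks old, implanted subcutaneously in the right flank with 5 million MV4-11 cells in PBS/Matrigel 1:1. Daily oral gavage in 0.5% methylcellulose/0.4% Tween80 started at tumor volume 200–400 mm³, 10, 20 or 30 mg/kg/day or vehicle, 5 mice per group. Tumor volume (W²×L)/2 and body weight measured daily; mean ± SEM.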

[2] = target: Ribosomal protein S6 kinase alpha-4 (Homo sapiens) (UniProt O75676); test: Binding affinity to wild-type human partial length C-terminal RPS6KA4 kinase domain 2 (M375 to T705 residues) expressed in mammalian expression system assessed as remaining unbound target protein level at 1000 nM by Kinomescan method relative to control
Sequence of Ribosomal protein S6 kinase alpha-4 (Homo sapiens) (O75676 whole entry, looked up, the tested form may be a part): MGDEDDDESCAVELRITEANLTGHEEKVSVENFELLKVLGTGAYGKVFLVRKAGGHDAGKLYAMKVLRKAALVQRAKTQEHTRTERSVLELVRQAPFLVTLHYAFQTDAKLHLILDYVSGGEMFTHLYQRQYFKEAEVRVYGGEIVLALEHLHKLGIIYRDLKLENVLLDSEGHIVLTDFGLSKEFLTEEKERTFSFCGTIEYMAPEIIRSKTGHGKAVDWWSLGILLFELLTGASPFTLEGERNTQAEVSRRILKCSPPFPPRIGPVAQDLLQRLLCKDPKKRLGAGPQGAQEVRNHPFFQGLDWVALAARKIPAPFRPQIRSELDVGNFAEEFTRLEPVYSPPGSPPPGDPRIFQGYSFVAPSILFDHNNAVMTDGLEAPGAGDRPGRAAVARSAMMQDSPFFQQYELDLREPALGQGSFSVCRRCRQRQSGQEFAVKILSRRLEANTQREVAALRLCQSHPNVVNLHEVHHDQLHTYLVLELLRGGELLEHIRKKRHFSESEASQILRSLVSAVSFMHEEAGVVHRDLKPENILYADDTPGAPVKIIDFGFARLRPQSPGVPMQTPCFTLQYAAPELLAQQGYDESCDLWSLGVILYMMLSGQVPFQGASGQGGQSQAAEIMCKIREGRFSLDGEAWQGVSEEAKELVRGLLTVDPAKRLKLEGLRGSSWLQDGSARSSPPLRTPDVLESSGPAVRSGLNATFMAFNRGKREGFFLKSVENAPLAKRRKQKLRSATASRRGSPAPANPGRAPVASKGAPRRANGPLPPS
Procedure, shortened: (§1)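 Profiled in a KINOMEscan binding panel with the inhibitor at a single concentration of 1 μM. Binding to each kinase was read out as percent of control, relative to a DMSO control. Strong binders were defined as those with a percent control value below 1.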

[3] = Tmax in mouse at 3 mg/kg, iv by LC-MS/MS analysis; assay type: ADME, organism-based; conditions: in vivo
[4] = target: Phosphatidylinositol 4-phosphate 5-kinase type-1 alpha (Homo sapiens) (UniProt Q99755); test: Binding affinity to wild-type human full length PIP5K1A (M1 to H562 residues) expressed in bacterial expression system assessed as remaining unbound target protein level at 1000 nM by Kinomescan method relative to control; procedure, shortened: as §1
[5] = target: Protein-tyrosine kinase 6 (Homo sapiens) (UniProt Q13882); test: Binding affinity to wild-type human partial length BRK (L166 to T451 residues) expressed in bacterial expression system assessed as remaining unbound target protein level at 1000 nM by Kinomescan method relative to control
Procedure, shortened: (§2)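 KINOMEscan competition binding profile across a panel of 468 kinases and mutants, with the inhibitor tested at a single concentration of 1 μM. Binding is reported as percent of control, meaning signal relative to a DMSO control.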

[6] = Cmax in mouse at 10 mg/kg, po by LC-MS/MS analysis; assay type: ADME, organism-based; parameters: dose 10 mg/kg, route oral; conditions: in vivo
[7] = target: Mitogen-activated protein kinase 10 (Homo sapiens) (UniProt P53779); test: Binding affinity to wild-type human partial length JNK3 (V28 to Q422 residues) expressed in mammalian expression system assessed as remaining unbound target protein level at 1000 nM by Kinomescan method relative to control
Procedure, shortened: (§3)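 KINOMEscan binding panel of 468 kinases/mutants. Inhibitor was tested at a single concentration of 1 μM. Binding is reported as percent of control, defined relative to a DMSO control.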

[8] = target: Cyclin-dependent kinase 4/cyclin D1 (Homo sapiens) (UniProt P11802+P24385); test: Binding affinity to wild-type human full length CDK4/cyclinD1 (M1 to E303 residues) expressed in mammalian expression system assessed as remaining unbound target protein level at 1000 nM by Kinomescan method relative to control
Procedure, shortened: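 KINOMEscan competitive binding profile at 1 μM inhibitor. Remaining target binding reported as percent of DMSO control.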

[9] = target: Myosin light chain kinase 2, skeletal/cardiac muscle (Homo sapiens) (UniProt Q9H1R3); test: Binding affinity to wild-type human partial length MYLK2 (D258 to K570 residues) expressed in bacterial expression system assessed as remaining unbound target protein level at 1000 nM by Kinomescan method relative to control; procedure, shortened: as §3
Sequence of Myosin light chain kinase 2, skeletal/cardiac muscle (Homo sapiens) (Q9H1R3 whole entry, the tested form may be a part): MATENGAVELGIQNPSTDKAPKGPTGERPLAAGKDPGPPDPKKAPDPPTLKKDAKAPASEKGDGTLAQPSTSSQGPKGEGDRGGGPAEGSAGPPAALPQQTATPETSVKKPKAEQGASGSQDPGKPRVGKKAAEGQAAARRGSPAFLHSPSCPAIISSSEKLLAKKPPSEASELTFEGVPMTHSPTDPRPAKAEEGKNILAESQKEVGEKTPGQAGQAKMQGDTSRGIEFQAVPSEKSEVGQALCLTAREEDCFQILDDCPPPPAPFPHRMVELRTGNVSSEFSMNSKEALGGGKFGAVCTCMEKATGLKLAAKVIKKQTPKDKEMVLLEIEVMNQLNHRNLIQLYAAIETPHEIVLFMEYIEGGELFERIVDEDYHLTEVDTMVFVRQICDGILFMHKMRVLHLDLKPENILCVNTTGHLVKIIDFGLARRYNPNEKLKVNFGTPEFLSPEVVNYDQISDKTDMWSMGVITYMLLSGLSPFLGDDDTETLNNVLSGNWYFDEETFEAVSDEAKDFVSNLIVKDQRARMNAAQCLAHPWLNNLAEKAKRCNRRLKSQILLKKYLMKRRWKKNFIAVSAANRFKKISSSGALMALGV

[10] = target: Aurora kinase A (Homo sapiens) (UniProt O14965); test: Binding affinity to wild-type human partial length AURKA (E122 to K401 residues) expressed in mammalian expression system assessed as remaining unbound target protein level at 1000 nM by Kinomescan method relative to control; procedure, shortened: as §1
Sequence of Aurora kinase A (Homo sapiens) (O14965 whole entry, the tested form may be a part): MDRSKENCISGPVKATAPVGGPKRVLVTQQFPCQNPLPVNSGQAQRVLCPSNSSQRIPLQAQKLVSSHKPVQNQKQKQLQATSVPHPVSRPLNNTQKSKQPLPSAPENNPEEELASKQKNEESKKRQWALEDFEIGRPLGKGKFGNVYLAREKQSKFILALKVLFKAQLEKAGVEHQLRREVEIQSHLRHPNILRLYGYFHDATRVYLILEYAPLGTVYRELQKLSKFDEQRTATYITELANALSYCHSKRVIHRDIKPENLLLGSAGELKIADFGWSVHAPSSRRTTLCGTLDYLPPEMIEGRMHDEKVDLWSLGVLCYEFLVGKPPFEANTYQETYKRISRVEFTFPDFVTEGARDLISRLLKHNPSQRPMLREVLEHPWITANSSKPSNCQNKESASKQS

[11] = target: Calcium/calmodulin-dependent protein kinase type II subunit beta (Homo sapiens) (UniProt Q13554); test: Binding affinity to wild-type human partial length CAMK2B (M1 to Q380 residues) expressed in bacterial expression system assessed as remaining unbound target protein level at 1000 nM by Kinomescan method relative to control; procedure, shortened: as §1
[12] = target: Serine/threonine-protein kinase 3 (Homo sapiens) (UniProt Q13188); test: Binding affinity to wild-type human partial length MST2 (D17 to E318 residues) expressed in bacterial expression system assessed as remaining unbound target protein level at 1000 nM by Kinomescan method relative to control; procedure, shortened: as §3
[13] = target: Tyrosine-protein kinase ABL1 (Homo sapiens) (UniProt P00519); test: Binding affinity to wild-type human non-phosphorylated ABL1 (S229 to K512 residues) expressed in mammalian expression system assessed as remaining unbound target protein level at 1000 nM by Kinomescan method relative to control; procedure, shortened: as §1
Sequence of Tyrosine-protein kinase ABL1 (Homo sapiens) (P00519 whole entry, the tested form may be a part): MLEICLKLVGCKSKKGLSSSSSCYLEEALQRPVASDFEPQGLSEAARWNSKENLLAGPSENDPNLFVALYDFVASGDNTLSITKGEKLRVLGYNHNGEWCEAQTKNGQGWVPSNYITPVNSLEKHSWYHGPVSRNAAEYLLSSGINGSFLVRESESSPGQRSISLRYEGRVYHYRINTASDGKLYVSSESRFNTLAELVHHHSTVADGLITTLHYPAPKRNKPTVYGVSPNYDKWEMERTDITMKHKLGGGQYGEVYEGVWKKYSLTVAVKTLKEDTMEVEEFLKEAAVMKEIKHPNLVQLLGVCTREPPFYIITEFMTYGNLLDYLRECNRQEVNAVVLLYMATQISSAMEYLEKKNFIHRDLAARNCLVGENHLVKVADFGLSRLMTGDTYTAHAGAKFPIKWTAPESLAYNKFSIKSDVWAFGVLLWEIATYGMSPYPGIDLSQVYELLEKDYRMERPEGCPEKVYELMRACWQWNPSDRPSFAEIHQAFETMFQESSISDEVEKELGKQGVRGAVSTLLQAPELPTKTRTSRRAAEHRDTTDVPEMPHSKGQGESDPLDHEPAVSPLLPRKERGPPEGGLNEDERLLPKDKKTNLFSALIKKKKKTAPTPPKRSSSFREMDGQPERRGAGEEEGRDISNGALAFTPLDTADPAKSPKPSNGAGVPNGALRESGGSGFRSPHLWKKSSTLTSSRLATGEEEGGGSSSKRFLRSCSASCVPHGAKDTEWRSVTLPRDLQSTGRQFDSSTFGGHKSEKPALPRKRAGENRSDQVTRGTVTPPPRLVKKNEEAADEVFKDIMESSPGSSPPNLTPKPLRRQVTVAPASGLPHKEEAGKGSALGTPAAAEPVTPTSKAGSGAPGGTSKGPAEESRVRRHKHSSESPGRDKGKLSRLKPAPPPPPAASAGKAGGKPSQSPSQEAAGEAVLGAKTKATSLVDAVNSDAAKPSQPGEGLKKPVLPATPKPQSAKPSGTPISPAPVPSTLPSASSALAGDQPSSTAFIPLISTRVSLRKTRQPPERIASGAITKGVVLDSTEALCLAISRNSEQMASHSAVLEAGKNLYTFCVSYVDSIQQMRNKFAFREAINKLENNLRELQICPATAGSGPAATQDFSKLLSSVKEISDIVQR

[14] = target: Cyclin-dependent kinase 17 (Homo sapiens) (UniProt Q00537); test: Binding affinity to wild-type human full length PCTK2 (M1 to F523 residues) expressed in bacterial expression system assessed as remaining unbound target protein level at 1000 nM by Kinomescan method relative to control; procedure, shortened: as §2
Sequence of Cyclin-dependent kinase 17 (Homo sapiens) (Q00537 whole entry, looked up, the tested form may be a part): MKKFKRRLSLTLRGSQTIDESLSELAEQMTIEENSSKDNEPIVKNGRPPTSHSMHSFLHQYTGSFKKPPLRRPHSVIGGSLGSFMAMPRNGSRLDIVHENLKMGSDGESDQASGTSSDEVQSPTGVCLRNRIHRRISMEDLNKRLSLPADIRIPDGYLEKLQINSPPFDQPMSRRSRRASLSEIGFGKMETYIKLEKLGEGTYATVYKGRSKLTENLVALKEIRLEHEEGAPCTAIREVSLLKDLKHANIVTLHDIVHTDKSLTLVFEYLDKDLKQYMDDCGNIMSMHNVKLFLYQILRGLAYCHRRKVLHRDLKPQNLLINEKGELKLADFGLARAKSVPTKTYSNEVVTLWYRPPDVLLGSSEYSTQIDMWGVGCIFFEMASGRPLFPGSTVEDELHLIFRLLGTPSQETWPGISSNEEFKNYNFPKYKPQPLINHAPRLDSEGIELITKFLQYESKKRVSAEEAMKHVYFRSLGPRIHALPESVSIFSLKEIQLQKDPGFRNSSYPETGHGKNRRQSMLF

[15] = target: Activin receptor type-1B (Homo sapiens) (UniProt P36896); test: Binding affinity to wild-type human ACVR1B (S187 to I505 residues) expressed in bacterial expression system assessed as remaining unbound target protein level at 1000 nM by Kinomescan method relative to control
Procedure, shortened: (§4)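 Single-point competition binding screen across a panel of 468 kinases and mutants, with the inhibitor at 1 μM. Binding is read out as percent of a DMSO control, and targets below 1 percent control were classed as strong binders.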

[16] = target: Tyrosine-protein kinase BTK (Homo sapiens) (UniProt Q06187); test: Binding affinity to wild-type human full length BTK (M1 to S659 residues) expressed in mammalian expression system assessed as remaining unbound target protein level at 1000 nM by Kinomescan method relative to control; procedure, shortened: as §4
Sequence of Tyrosine-protein kinase BTK (Homo sapiens) (Q06187 whole entry, the tested form may be a part): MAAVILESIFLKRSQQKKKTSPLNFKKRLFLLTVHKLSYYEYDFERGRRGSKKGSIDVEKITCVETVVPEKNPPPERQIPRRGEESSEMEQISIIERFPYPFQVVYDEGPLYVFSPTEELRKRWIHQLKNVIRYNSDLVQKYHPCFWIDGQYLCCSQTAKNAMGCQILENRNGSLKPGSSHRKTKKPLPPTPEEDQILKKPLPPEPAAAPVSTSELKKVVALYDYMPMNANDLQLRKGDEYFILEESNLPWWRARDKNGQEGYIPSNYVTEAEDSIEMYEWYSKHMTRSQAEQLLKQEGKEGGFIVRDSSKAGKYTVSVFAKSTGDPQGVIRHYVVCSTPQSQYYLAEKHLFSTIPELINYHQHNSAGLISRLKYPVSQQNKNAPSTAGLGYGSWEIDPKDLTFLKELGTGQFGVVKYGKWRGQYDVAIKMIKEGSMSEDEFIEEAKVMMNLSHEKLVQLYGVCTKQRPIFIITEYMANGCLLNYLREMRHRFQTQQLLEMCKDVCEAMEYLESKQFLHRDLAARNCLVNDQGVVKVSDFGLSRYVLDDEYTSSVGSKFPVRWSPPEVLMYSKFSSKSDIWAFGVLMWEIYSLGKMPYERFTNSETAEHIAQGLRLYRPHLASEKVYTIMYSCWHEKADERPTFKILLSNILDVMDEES

[17] = target: Mitogen-activated protein kinase kinase kinase 1 (Homo sapiens) (UniProt Q13233); test: Binding affinity to wild-type human partial length MAP3K1 (L1202 to W1512 residues) expressed in mammalian expression system assessed as remaining unbound target protein level at 1000 nM by Kinomescan method relative to control
[18] = target: Phosphorylase b kinase gamma catalytic chain, liver/testis isoform (Homo sapiens) (UniProt P15735); test: Binding affinity to wild-type human partial length PHKG2 (M1 to W300 residues) expressed in bacterial expression system assessed as remaining unbound target protein level at 1000 nM by Kinomescan method relative to control; procedure, shortened: as §3
Sequence of Phosphorylase b kinase gamma catalytic chain, liver/testis isoform (Homo sapiens) (P15735 whole entry, the tested form may be a part, canonical isoform): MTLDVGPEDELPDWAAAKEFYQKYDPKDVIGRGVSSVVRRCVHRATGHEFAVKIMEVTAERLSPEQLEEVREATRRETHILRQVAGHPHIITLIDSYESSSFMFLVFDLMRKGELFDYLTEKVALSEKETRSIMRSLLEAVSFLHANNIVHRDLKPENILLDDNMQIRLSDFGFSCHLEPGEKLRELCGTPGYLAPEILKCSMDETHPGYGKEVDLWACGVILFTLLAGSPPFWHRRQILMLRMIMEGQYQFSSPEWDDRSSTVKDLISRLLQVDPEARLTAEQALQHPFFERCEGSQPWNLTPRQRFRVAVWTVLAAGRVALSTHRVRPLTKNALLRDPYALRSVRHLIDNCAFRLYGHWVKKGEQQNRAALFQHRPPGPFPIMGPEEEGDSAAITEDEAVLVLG

[19] = target: 3-phosphoinositide-dependent protein kinase 1 (Homo sapiens) (UniProt O15530); test: Binding affinity to wild-type human full length PDPK1 (M1 to Q556 residues) expressed in bacterial expression system assessed as remaining unbound target protein level at 1000 nM by Kinomescan method relative to control; procedure, shortened: as §1
Sequence of 3-phosphoinositide-dependent protein kinase 1 (Homo sapiens) (O15530 whole entry, the tested form may be a part): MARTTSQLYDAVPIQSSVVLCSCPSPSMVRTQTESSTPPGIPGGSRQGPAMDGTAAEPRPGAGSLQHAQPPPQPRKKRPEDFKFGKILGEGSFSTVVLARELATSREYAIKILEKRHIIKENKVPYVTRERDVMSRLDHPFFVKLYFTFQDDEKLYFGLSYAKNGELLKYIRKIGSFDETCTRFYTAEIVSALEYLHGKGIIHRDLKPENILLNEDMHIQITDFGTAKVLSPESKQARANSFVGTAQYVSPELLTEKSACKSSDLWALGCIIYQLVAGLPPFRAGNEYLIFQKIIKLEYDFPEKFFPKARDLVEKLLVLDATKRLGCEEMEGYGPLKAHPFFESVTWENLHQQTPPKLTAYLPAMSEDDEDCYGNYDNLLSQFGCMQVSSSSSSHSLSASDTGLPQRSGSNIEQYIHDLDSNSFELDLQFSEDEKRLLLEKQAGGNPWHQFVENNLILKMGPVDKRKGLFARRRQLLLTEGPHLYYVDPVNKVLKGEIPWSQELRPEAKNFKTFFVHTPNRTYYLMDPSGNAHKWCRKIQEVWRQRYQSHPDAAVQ

## COCCN[C@H]1CC[C@H](Nc2cc(-c3csc(NCC4(C#N)CCOCC4)n3)c(Cl)cn2)CC1
[1]
  Activity: 95%
MV4-11
  TGI: Active
[2]
  Activity: 65%
[3]
  Tmax: 4.98 min
[4]
  Activity: 100%
[5]
  Activity: 95%
[6]
  Cmax: 116 ng/mL
[7]
  Activity: 7.1%
[8]
  Activity: 69%
[9]
  Activity: 93%
[10]
  Activity: 100%
[11]
  Activity: 100%
[12]
  Activity: 69%
[13]
  Activity: 100%
[14]
  Activity: 32%
[15]
  Activity: 92%
[16]
  Activity: 100%
[17]
  Activity: 100%
[18]
  Activity: 99%
[19]
  Activity: 92%
